Consider 1 compound from PMC9050161 (RSC Advances, 2020).

The target of series [1] is MRP3 (Homo sapiens, UniProt O15438). Briefly: M2 excretion in HeLa1A9 cells after shRNA knock-down of MRP3. Particulars: MRP3 silenced, p > 0.05. The format is cell-based. The method, boiled down: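 shRNA plasmid against BCRP, MRP1, MRP3 or MRP4 transfected into UGT1A9-expressing HeLa cells, then exposed to 5 μM test compound in HBSS. Medium sampled at 30–120 min with replacement; cells collected at 120 min. UHPLC gave extracellular and intracellular glucuronide, excretion rate, efflux clearance (excretion rate/intracellular concentration) and fraction metabolized (fmet), each compared with control. Triplicate.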

For series [2], the target named is CYP2C8 (Homo sapiens, UniProt P10632). In words: Inhibition of CYP2C8. In kind it is biochemical. Particulars: PI-103 1, 10 and 100 μM. Put shortly: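 Recombinant human CYPs at 0.1 mg mL−1 protein, each with its probe substrate near Km: coumarin 100 μM (2A6), bupropion 100 μM (2B6), paclitaxel 60 μM (2C8), tolbutamide 200 μM (2C9), mephenytoin 100 μM (2C19), chlorzoxazone 200 μM (2E1). Incubated at 37 °C with or without test compound at 1, 10 or 100 μM. UHPLC-TQD-MS read-out; triplicate.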

Series [3] deals with CYP3A4 (Homo sapiens, UniProt P08684). Briefly: Inhibition of CYP3A4. Particulars: PI-103 1, 10 and 100 μM. In kind it is biochemical. The method, boiled down: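 Recombinant human CYPs at 0.05 mg mL−1 protein, each with its probe substrate near Km: ethoxyresorufin 1 μM (CYP1A1), phenacetin 100 μM (CYP1A2), nifedipine 40 μM (CYP3A4, 3A5). Incubated at 37 °C without (control) or with test compound at 1, 10 and 100 μM. Supernatant analysed by UHPLC-TQD-MS; activity relative to control; triplicate.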

In series [4] the target is UGT1A1 (Homo sapiens, UniProt P22309). In words: Inhibition of UGT1A1. The format is biochemical. Particulars: PI-103 1, 10 and 100 μM. Put shortly: (§1)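 Recombinant human UGTs screened with probe substrates: β-estradiol for UGT1A1, propofol for 1A9, and 4-methylumbelliferone for 1A3, 1A6, 1A7, 1A8, 1A10, 2B4, 2B7, 2B10, 2B15 and 2B17. Incubated at 37 °C without (control) or with test compound at 1, 10 or 100 μM. Glucuronide formation measured relative to control; triplicate.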

Series [5] concerns the target UGT1A4 (Homo sapiens, UniProt P22310). In words: Activation of UGT1A4. In kind it is biochemical. Put shortly: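 Recombinant human UGT1A4 with trifluoperazine (TFP) as substrate for N-glucuronidation, at various TFP concentrations with or without test compound. Triplicate. Data fitted to a mechanistic two-site model assuming a reaction site and an allosteric site.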

For series [6], the target named is UGT1A10 (Homo sapiens, UniProt Q9HAW8). Briefly: Inhibition of UGT1A10. In kind it is biochemical. The following applies: PI-103 1, 10 and 100 μM. Put shortly: as §1
For series [7], the target named is UGT2B4 (Homo sapiens, UniProt P06133). Briefly: Inhibition of UGT2B4. The format is biochemical. Particulars: PI-103 1, 10 and 100 μM. Put shortly:
as §1

UGT1A4, sequence (P22310 29-534): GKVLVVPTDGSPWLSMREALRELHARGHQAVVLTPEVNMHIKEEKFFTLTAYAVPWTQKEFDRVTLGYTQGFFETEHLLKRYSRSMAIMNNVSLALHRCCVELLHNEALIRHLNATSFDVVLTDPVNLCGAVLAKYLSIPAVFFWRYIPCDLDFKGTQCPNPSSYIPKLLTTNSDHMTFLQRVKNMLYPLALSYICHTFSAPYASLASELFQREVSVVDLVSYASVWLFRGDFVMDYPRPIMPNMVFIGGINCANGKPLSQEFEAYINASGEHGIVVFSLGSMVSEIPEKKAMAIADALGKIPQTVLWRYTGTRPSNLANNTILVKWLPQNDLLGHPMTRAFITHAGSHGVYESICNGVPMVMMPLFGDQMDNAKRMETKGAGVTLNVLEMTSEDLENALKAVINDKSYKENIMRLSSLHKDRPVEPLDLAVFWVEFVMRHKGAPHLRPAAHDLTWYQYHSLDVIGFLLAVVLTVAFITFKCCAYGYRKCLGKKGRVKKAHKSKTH
MRP3, sequence (O15438 whole entry): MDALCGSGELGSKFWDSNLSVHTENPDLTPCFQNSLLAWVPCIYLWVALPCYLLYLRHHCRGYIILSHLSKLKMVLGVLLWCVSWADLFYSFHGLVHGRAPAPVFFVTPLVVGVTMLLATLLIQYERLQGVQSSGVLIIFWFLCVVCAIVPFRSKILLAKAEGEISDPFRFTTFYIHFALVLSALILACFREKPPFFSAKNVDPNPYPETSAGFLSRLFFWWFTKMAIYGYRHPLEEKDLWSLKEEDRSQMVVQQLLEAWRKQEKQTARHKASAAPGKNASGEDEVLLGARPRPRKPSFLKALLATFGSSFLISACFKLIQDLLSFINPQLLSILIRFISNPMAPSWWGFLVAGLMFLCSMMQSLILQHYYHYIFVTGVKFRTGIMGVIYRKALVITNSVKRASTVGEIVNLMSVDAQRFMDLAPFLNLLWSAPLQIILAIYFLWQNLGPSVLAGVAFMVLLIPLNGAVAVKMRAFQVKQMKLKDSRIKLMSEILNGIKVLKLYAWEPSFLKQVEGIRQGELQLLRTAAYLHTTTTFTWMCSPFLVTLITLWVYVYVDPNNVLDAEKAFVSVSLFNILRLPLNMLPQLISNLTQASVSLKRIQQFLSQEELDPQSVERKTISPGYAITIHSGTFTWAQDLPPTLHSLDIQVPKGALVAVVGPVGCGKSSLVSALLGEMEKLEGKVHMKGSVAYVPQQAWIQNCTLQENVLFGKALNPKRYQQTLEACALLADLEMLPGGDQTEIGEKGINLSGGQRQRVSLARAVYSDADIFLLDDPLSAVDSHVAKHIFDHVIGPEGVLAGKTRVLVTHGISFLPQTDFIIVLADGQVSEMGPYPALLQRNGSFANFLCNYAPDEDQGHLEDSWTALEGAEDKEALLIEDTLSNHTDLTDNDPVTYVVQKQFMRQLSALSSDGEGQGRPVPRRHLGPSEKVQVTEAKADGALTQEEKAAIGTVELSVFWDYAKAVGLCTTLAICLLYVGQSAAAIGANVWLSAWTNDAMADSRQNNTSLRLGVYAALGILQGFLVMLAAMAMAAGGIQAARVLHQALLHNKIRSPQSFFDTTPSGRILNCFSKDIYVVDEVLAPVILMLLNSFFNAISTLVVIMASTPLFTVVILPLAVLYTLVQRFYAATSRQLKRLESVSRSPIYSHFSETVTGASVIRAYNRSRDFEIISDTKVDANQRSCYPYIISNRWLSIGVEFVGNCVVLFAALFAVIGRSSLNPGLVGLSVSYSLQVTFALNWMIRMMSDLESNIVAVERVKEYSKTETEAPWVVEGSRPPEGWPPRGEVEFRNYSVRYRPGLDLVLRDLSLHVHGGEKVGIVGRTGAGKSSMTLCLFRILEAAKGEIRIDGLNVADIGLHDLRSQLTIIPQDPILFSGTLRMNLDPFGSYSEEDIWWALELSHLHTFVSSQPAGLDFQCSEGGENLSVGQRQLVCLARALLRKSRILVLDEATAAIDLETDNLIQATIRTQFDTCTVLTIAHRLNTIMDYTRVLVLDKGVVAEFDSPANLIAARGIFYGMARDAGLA
UGT2B4, sequence (P06133 24-528): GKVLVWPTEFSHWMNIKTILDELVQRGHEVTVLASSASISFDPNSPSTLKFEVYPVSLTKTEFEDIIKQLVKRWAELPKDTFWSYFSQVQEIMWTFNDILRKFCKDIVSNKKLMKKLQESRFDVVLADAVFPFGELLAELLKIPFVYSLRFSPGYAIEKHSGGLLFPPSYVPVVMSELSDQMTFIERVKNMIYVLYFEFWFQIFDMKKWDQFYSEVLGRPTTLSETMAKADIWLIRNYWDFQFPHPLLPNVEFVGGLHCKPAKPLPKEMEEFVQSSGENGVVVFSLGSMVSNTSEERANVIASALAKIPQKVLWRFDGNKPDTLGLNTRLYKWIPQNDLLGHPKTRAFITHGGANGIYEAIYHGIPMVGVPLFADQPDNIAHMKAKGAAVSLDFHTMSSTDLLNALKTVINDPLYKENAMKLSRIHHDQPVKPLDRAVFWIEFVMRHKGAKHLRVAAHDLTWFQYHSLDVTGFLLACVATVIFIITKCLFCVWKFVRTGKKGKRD
CYP2C8, sequence (P10632 whole entry): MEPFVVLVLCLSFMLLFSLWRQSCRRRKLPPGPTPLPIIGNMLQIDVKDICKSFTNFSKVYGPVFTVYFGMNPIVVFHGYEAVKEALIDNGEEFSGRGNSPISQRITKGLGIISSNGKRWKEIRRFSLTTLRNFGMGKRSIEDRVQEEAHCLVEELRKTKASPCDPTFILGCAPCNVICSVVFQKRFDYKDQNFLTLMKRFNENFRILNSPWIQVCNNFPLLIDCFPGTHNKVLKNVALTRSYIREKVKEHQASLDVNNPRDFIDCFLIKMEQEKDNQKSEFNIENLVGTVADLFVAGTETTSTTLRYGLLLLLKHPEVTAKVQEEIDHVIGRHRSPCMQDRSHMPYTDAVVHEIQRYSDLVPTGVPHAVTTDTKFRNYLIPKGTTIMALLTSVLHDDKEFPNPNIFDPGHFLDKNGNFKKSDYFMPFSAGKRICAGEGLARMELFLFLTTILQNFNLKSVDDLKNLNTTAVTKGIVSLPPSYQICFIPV
CYP3A4, sequence (P08684 whole entry): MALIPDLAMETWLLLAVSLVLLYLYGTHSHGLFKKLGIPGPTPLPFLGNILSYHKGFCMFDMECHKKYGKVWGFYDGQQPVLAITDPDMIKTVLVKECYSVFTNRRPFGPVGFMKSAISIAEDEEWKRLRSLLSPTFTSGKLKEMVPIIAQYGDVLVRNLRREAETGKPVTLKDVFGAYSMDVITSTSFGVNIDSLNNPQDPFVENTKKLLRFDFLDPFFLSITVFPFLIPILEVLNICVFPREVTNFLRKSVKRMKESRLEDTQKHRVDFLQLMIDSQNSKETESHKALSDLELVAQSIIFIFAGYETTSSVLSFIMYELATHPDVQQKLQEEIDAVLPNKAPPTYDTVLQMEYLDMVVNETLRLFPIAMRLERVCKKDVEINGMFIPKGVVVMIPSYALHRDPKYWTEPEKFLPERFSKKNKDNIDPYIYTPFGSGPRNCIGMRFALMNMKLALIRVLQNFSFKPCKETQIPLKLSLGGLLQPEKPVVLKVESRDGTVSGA
UGT1A1, sequence (P22309 26-533): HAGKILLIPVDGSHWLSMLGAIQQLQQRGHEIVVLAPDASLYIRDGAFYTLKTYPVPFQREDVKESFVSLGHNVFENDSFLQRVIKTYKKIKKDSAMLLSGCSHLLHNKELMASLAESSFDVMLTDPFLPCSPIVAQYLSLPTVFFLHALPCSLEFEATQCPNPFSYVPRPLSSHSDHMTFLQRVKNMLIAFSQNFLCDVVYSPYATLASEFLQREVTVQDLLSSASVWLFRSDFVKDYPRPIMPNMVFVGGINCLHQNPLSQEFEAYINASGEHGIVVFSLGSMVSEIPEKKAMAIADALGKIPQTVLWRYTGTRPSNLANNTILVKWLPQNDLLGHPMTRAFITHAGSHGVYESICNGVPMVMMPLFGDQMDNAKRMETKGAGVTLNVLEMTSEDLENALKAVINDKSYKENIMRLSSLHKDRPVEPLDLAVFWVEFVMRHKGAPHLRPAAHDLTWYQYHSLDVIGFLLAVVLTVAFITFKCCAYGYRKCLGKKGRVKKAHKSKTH
UGT1A10, sequence (Q9HAW8 26-530): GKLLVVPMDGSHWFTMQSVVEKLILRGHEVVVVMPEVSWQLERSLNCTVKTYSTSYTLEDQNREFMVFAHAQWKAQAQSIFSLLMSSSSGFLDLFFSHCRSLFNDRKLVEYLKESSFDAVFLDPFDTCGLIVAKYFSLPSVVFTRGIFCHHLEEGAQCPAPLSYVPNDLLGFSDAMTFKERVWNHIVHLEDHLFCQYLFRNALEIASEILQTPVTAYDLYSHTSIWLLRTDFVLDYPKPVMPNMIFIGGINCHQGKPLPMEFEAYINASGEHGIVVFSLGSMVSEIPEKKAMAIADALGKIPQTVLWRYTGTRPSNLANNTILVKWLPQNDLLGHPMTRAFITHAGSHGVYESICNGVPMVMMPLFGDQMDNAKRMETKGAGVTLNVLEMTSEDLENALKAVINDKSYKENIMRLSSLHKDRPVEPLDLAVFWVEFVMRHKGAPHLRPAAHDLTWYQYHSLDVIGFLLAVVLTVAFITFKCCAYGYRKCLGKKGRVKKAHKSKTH

Usually Ki stands for a measure of affinity in units of concentration, obtained from inhibition or displacement. Read a high Ki as weaker binding. In the case of `Oc1cccc(-c2nc(N3CCOCC3)c3oc4ncccc4c3n2)c1` [PI-103], in series [1], the “alteration in fmet value of PI-103” value came out at 9.2%. Further, the inhibitory effect entry is “negligible or weak” in series [2]; “negligible or weak” in series [3]; “negligible” in series [4]; “negligible” in series [6]; “negligible” in series [7]. The same compound returned a Ki in series [5] of 13.8 µM. The “maximal rate change (activation of UGT1A4)” value in series [5] (TFP-N-glucuronidation) is 1.6 fold.
